The values that follow come from ChEMBL document CHEMBL1144442, “Identification from a positional scanning peptoid library of in vivo active compounds that neutralize bacterial endotoxins” (J Med Chem, 2005).

Assay [1] concerns Mus musculus. Briefly: Ratio of percent of Tumor necrosis factor alpha measured in the presence with respect to that measured when animals were treated only with LPS;Mice were intraperitoneally injected with 10 ug of LPS alone or premixed with 20 ug of each compound;ND= Not determined. It is filed as functional. An outline of the steps: (§1)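 Mice were given 10 µg LPS ip, either alone or premixed with 20 µg compound in PBS containing 40% DMSO. Mice were bled after 1 h and serum TNF-α was measured by ELISA. Values are % of the TNF-α in mice given LPS alone (100%), as mean ± SD of seven mice per group.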

The subject of assay [2] is Mus musculus. Briefly: Ratio of percent of Tumor necrosis factor alpha measured in the presence with respect to that measured when animals were treated only with LPS;Mice were intraperitoneally injected with 10 ug of LPS alone or premixed with 20 ug of each compound. The format is functional. The gist of the method:
as §1

Assay [3] is filed under the species Mus musculus. Briefly: In vitro inhibitory concentration necessary to neutralize Escherichia coli 1,4''-diphosphoryl lipid A. It is filed as functional, organism-based. The gist of the method: (§2)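 Chromogenic Limulus amebocyte lysate assay, which detects free LPS or diphosphoryl lipid A left unneutralized by the test compound. Compounds were tested by 2-fold serial dilution. IC50 is the concentration that neutralizes 50% of the LPS or lipid A in vitro.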

The species entered for assay [4] is Mus musculus. Briefly: In vitro inhibitory concentration necessary to neutralize Gram-negative bacterial lipopolysaccharide in mouse model. It is filed as functional, organism-based. An outline of the steps: as §2
For assay [5], the system named is Mus musculus. Briefly: Ratio of percent of Tumor necrosis factor alpha measured in the presence with respect to that measured when animals were treated only with LPS;Mice were intraperitoneally injected with 10 ug of LPS alone or premixed with 100 ug of compound. The format is functional, organism-based. The gist of the method:
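Mice were given 10 µg LPS ip, alone or premixed with the test agent (peptoids 20 µg in PBS with 40% DMSO; polymyxin B or LALF-14 100 µg). Sera were collected after 1 h and TNF-α measured by ELISA. Values are % of the LPS-only TNF-α level, mean ± SD, seven mice per group.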

Residues, ends and D or L forms follow the SMILES beside them.

By IC50 is commonly meant the midpoint of a concentration-inhibition curve. The low end stands for greater potency in that assay, the high end for weaker potency in that assay.

Turning to `CC(C)C[C@@H]1NC(=O)[C@H](CCCN=C(N)N)NC(=O)[C@H](CCCN=C(N)N)NC(=O)[C@H](Cc2ccccc2)NC(=O)[C@H]([C@@H](C)O)NC(=O)[C@@H]2CCCN2C(=O)[C@H](CCCCN)NC(=O)[C@@H](NC(=O)CN)CSSC[C@@H](C(=O)NCC(=O)O)NC(=O)[C@H](CCCCN)NC(=O)[C@H](Cc2ccc(O)cc2)NC(=O)[C@H](CCCCN)NC(=O)[C@H](Cc2c[nH]c3ccccc23)NC(=O)[C@H](CCCCN)NC1=O` (HELM PEPTIDE1{G.C.K.P.T.F.R.R.L.K.W.K.Y.K.C.G}$PEPTIDE1,PEPTIDE1,2:R3-15:R3$$$V2.0) [listing 1 of 2 here], in assay [1], the Ratio was 67. As to `COc1ccc(CCN(CC(=O)N(CCC(c2ccccc2)c2ccccc2)CC(N)=O)C(=O)CNCCC(c2ccccc2)c2ccccc2)cc1`, in assay [2], the Ratio was 10. Moreover, the IC50 was greater than 250 µM in assay [3] and 50 µM in assay [4] (Mus musculus). Consider `CC(C)C[C@@H]1NC(=O)[C@H](CCCN=C(N)N)NC(=O)[C@H](CCCN=C(N)N)NC(=O)[C@H](Cc2ccccc2)NC(=O)[C@H]([C@@H](C)O)NC(=O)[C@@H]2CCCN2C(=O)[C@H](CCCCN)NC(=O)[C@@H](NC(=O)CN)CSSC[C@@H](C(=O)NCC(=O)O)NC(=O)[C@H](CCCCN)NC(=O)[C@H](Cc2ccc(O)cc2)NC(=O)[C@H](CCCCN)NC(=O)[C@H](Cc2c[nH]c3ccccc23)NC(=O)[C@H](CCCCN)NC1=O` (HELM PEPTIDE1{G.C.K.P.T.F.R.R.L.K.W.K.Y.K.C.G}$PEPTIDE1,PEPTIDE1,2:R3-15:R3$$$V2.0) [listing 2 of 2 here], for which the figures for the half-maximal inhibitory concentration (IC50) in assay [3] and in assay [4] (Mus musculus) were 40 µM and 64 µM, respectively. In the case of POLYMYXIN B [listing 1 of 2 here], the Ratio in assay [5] stood at 5. On to `NC(=O)CN(CCC(c1ccccc1)c1ccccc1)C(=O)CN(CCC(c1ccccc1)c1ccccc1)C(=O)CNCC1CCCO1` (stereo unspecified) [TRIMER I], for which the Ratio in assay [2] is 71. Besides, the IC50 worked out at 250 µM in assay [3] and 40 µM in assay [4] (Mus musculus). Consider POLYMYXIN B [listing 2 of 2 here], for which, in assay [4], the IC50 was less than 0.0001 µM.
